For orientation: Ki means a measure of affinity in units of concentration, obtained from inhibition or displacement. Higher therefore signals weaker binding. As usually defined, the ED50 is the dose at which the effect has come halfway, by size or by number of responders. A high value points to weaker potency.

Each structure is given as a SMILES string. Activity calls are given as the source filed them. No cut-off for these calls is given here. A value given as a limit tells only on which side of the number the result lay.

Experiment [1] is described as follows: Displacement of [3H]5-HT from 5-hydroxytryptamine 1 receptor of rat cortical membrane homogenates. (In a radioligand displacement assay an active substance lowers the binding of a labelled ligand.)
In experiment [2] the target is Serotonin 2 (5-HT2) receptor (Rattus norvegicus, UniProt P30994+P08909+P14842). The experiment in a line: Displacement of [3H]ketanserin from 5-hydroxytryptamine 2 receptor of rat cortical membrane homogenates.
Experiment [3] relates to Rattus norvegicus. The experiment in a line: Stimulus generalization studies in TFMPP trained animals and the number of animals responding /number to receive dose of drug was determined at dose of 1.0 mg/kg; 10/10. Format: functional.
In experiment [4] the test system is Rattus norvegicus. The experiment in a line: Compound was evaluated in tests of stimulus generalization using animals trained to discriminate DOM from saline, and the drug appropriate responding at dose of 3.0 mg/kg; Not responding. Further details: dose 3 mg/kg. Format: functional, organism-based. The procedure, abridged: (§1)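 Male Sprague-Dawley rats (n = 10) trained to discriminate 1.0 mg/kg DOM HCl from saline on a two-lever operant task, VI 15-s food reinforcement. Test doses were given ip in random order, 15 min pre-session, with at least three training sessions between tests. Responding was scored in a 2.5-min extinction session. Rats with fewer than five total responses were counted as disrupted.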

Experiment [5] deals with Rattus norvegicus. Nature of the experiment: Compound was evaluated in tests of stimulus generalization using animals trained to discriminate DOM from saline, and the drug appropriate responding at dose of 2.0 mg/kg. Format: functional. Summed up:
as §1

Experiment [6] relates to Rattus norvegicus. The experiment in a line: Compound was evaluated in tests of stimulus generalization using animals trained to discriminate DOM from saline, and the mean responses per min at dose of 2.0 mg/kg. Format: functional. Summed up:
as §1

For experiment [7], the system named is Rattus norvegicus. The experiment in a line: Stimulus generalization studies in TFMPP trained animals and the number of animals responding /number to receive dose of drug was determined at dose of 1 mg/kg; 3/4. Format: functional. Summed up: (§2)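 Male Sprague-Dawley rats (n = 6) trained to discriminate 0.5 mg/kg TFMPP HCl from saline on a two-lever operant task, VI 15-s food reward. Challenge doses were given ip in random order 15 min before a 2.5-min extinction test, with at least three training sessions between tests. Fewer than five total responses was scored as disruption.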

The test system of experiment [8] is Rattus norvegicus. Nature of the experiment: Compound was evaluated in tests of stimulus generalization using animals trained to discriminate DOM from saline, and the mean responses per min at dose of 0.5 mg/kg. Format: functional. Summed up: as §1
For experiment [9], the system named is Rattus norvegicus. Nature of the experiment: Compound was evaluated in tests of stimulus generalization using animals trained to discriminate DOM from saline, and the drug appropriate responding at dose of 2.7 mg/kg; Not responding. Format: functional, organism-based. Also noted: dose 2.7 mg/kg. The procedure, abridged: as §1
Experiment [10] concerns Rattus norvegicus. The experiment in a line: Compound was evaluated in stimulus generalization test using animals trained to discriminate TFMPP from saline, and the mean responses per min at dose of 2.5 mg/kg. Format: functional. Summed up: as §2
The subject of experiment [11] is Rattus norvegicus. The experiment in a line: Compound was evaluated in stimulus generalization test using animals trained to discriminate TFMPP from saline, and the drug appropriate responding at dose of 2.5 mg/kg. Format: functional. Summed up:
as §2

Experiment [12] has as its system Rattus norvegicus. The experiment in a line: Compound was evaluated in tests of stimulus generalization using animals trained to discriminate DOM from saline, and the drug appropriate responding at dose of 2.5 mg/kg. Format: functional. The procedure, abridged:
as §1

Experiment [13] deals with Rattus norvegicus. Nature of the experiment: Compound was evaluated in stimulus generalization test using animals trained to discriminate TFMPP from saline, and the mean responses per min at dose of 0.5 mg/kg. Format: functional. The procedure, abridged:
as §2

For experiment [14], the system named is Rattus norvegicus. Nature of the experiment: Compound was evaluated in stimulus generalization studies in DOM trained animals and the number of animals responding /number to receive dose of drug at dose of 3.0 mg/kg; 1/4. Format: functional. Summed up:
as §1

The species named for experiment [15] is Rattus norvegicus. Nature of the experiment: Compound was tested for the doses at which the animals would be expected to make approximately 50% of their responses on the DOM-appropriate lever. Format: functional. The procedure, abridged: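 DOM-trained rats (1.0 mg/kg DOM HCl vs saline, two-lever, VI 15 s, food) were given ip doses 15 min before a 2.5-min extinction session. Where >80% of responses fell on the DOM lever (generalization), the dose expected to give about 50% DOM-lever responding was calculated from dose–response data and reported with 95% confidence limits.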

The test system of experiment [16] is Rattus norvegicus. The experiment in a line: Compound was evaluated in stimulus generalization test using animals trained to discriminate TFMPP from saline, and the drug appropriate responding at dose of 0.5 mg/kg. Format: functional. Summed up: as §2
Experiment [17] deals with Rattus norvegicus. Nature of the experiment: Compound was evaluated in tests of stimulus generalization using animals trained to discriminate DOM from saline, and the drug appropriate responding at dose of 0.5 mg/kg. Format: functional. The procedure, abridged: as §1
In experiment [18] the test system is Rattus norvegicus. The experiment in a line: Compound was evaluated in stimulus generalization studies in DOM trained animals and the number of animals responding /number to receive dose of drug at dose of 2.2 mg/kg; 2/5. Format: functional. The procedure, abridged: as §1
Experiment [19] concerns Rattus norvegicus. The experiment in a line: Compound was evaluated in tests of stimulus generalization using animals trained to discriminate DOM from saline, and the mean responses per min at dose of 2.5 mg/kg. Format: functional. Summed up: as §1
The subject of experiment [20] is Rattus norvegicus. Nature of the experiment: Compound was evaluated in stimulus generalization studies in DOM trained animals and the number of animals responding /number to receive dose of drug at dose of 0.5 mg/kg; 3/3. Format: functional. Summed up:
as §1

The subject of experiment [21] is Rattus norvegicus. The experiment in a line: Stimulus generalization studies in TFMPP trained animals and the number of animals responding /number to receive dose of drug was determined at dose of 2.5 mg/kg; 5/5. Format: functional. Summed up: as §2
Experiment [22] deals with Rattus norvegicus. Nature of the experiment: Compound was evaluated in tests of stimulus generalization using animals trained to discriminate DOM from saline, and the drug appropriate responding at dose of 2.2 mg/kg; Not responding. Format: functional, organism-based. Further details: dose 2.2 mg/kg. The procedure, abridged:
as §1

For experiment [23], the system named is Rattus norvegicus. Nature of the experiment: Compound was evaluated in stimulus generalization studies in DOM trained animals and the number of animals responding /number to receive dose of drug at dose of 2.7 mg/kg; 1/4. Format: functional. Summed up:
as §1

The subject of experiment [24] is Rattus norvegicus. The experiment in a line: Compound was evaluated in stimulus generalization studies in DOM trained animals and the number of animals responding /number to receive dose of drug at dose of 2.5 mg/kg; 3/6. Format: functional. The procedure, abridged: as §1
Experiment [25] relates to Rattus norvegicus. The experiment in a line: Stimulus generalization studies in TFMPP trained animals and the number of animals responding /number to receive dose of drug was determined at dose of 0.5 mg/kg; 3/3. Format: functional. The procedure, abridged:
as §2

Experiment [26] relates to Rattus norvegicus. Nature of the experiment: Compound was evaluated in stimulus generalization test using animals trained to discriminate TFMPP from saline, and the mean responses per min at dose of 1.0 mg/kg. Format: functional. Summed up:
as §2

The subject of experiment [27] is Rattus norvegicus. Nature of the experiment: Compound was evaluated in stimulus generalization test using animals trained to discriminate TFMPP from saline, and the drug appropriate responding at dose of 1.0 mg/kg. Format: functional. The procedure, abridged: as §2
The test system of experiment [28] is Rattus norvegicus. The experiment in a line: Compound was evaluated in stimulus generalization studies in DOM trained animals and the number of animals responding /number ot receive dose of drug at dose of 2.0 mg/kg; 3/4. Format: functional. Summed up:
as §1

In experiment [29] the test system is Rattus norvegicus. The experiment in a line: Compound was evaluated in stimulus generalization test using animals trained to discriminate DOM from saline, and the drug appropriate responding at dose of 0.3 mg/kg; Not responding. Format: functional, organism-based. Further details: dose 0.3 mg/kg. The procedure, abridged: as §1
For experiment [30], the system named is Rattus norvegicus. The experiment in a line: Compound was evaluated in stimulus generalization test using animals trained to discriminate DOM from saline, and the mean responses per min at dose of 0.05 mg/kg. Format: functional. Summed up:
as §1

For experiment [31], the system named is Rattus norvegicus. Nature of the experiment: Compound was evaluated in stimulus generalization test using animals trained to discriminate DOM from saline, and the drug appropriate responding at dose of 0.05 mg/kg. Format: functional. Summed up:
as §1

The test system of experiment [32] is Rattus norvegicus. The experiment in a line: Compound was evaluated in stimulus generalization test using animals trained to discriminate DOM from saline, and the mean responses per min at dose of 0.1 mg/kg. Format: functional. Summed up: as §1
Experiment [33] concerns Rattus norvegicus. The experiment in a line: Compound was evaluated in stimulus generalization test using animals trained to discriminate DOM from saline, and the drug appropriate responding at dose of 2.0 mg/kg; Not responding. Format: functional, organism-based. Further details: dose 2 mg/kg. Summed up:
as §1

The test system of experiment [34] is Rattus norvegicus. Nature of the experiment: Compound was evaluated in stimulus generalization test using animals trained to discriminate DOM from saline, and the drug appropriate responding at dose of 0.1 mg/kg. Format: functional. The procedure, abridged:
as §1

Experiment [35] deals with Rattus norvegicus. Nature of the experiment: Compound was evaluated in stimulus generalization test using animals trained to discriminate DOM from saline, and the drug appropriate responding at dose of 0.5 mg/kg; Not responding. Format: functional, organism-based. Further details: dose 0.5 mg/kg. The procedure, abridged: as §1
The test system of experiment [36] is Rattus norvegicus. The experiment in a line: Stimulus generalization studies in TFMPP trained animals and the number of animals responding /number to receive dose of drug was determined at dose of 0.5 mg/kg; 6/6. Format: functional. Summed up: as §2

In the case of `c1ccc2nc(N3CCNCC3)ccc2c1` [QUIPAZINE], the Ki in [1] and in experiment [2] was 0.23 µM in each case.
On to `COc1cc(CC(C)N)c(OC)cc1C` (stereo not given) [DOM], for which the Activity with Rattus norvegicus [3] is on record as 10.
With `c1ccc2c(N3CCNCC3)cccc2c1`, the Drug responding entry with Rattus norvegicus [4], in the experiment on Rattus norvegicus [9] and in the experiment with Rattus norvegicus [22] was “inactive” each time. Moreover, the Drug responding in the experiment on Rattus norvegicus [5] was determined as 7%; in the experiment on Rattus norvegicus [11] it was 96%; in the experiment with Rattus norvegicus [12], 37%; in the experiment on Rattus norvegicus [16] it was 15%; in the experiment on Rattus norvegicus [17], 14%; in the experiment with Rattus norvegicus [27] it was 41%. In addition, the Mean response/min in the experiment with Rattus norvegicus [6] is 8.8; with Rattus norvegicus [8] it was 18; in the experiment on Rattus norvegicus [10], 16.4; in the experiment with Rattus norvegicus [13], 19.1; in the experiment with Rattus norvegicus [19] it was 2.6; in the experiment with Rattus norvegicus [26], 17.3. Also, the Activity in the experiment with Rattus norvegicus [7] turned out to be 3; in the experiment on Rattus norvegicus [14], 1; in the experiment on Rattus norvegicus [18], 2; with Rattus norvegicus [20], 3; with Rattus norvegicus [21], 5; in the experiment on Rattus norvegicus [23] it was 1. For the same compound, the Activity in the experiment with Rattus norvegicus [24], in the experiment on Rattus norvegicus [25] and in the experiment on Rattus norvegicus [28] was 3 in each case. The compound also yielded an ED50 in the experiment filed under Rattus norvegicus [15] of 1 mg/kg. Moreover, the inhibition constant Ki was 0.005 µM in [1] and 0.018 µM in experiment [2].
Regarding `CCCN(CCC)c1ccc2ccccc2n1`, the Ki in experiment [1] turned out to be 25 µM; in experiment [2], 50 µM.
Taken in the same sequence, the figures for `COc1cccc2ccc(N3CCN(C)CC3)nc12` were 1.9 µM and 1.2 µM.
On the same counts, the results for `c1ccc2nc(N3CCCCC3)ccc2c1` are more than 100 µM and more than 150 µM.
In the case of `CCCN(CCC)c1ccc2cccc(OC)c2n1`, the Ki was 45 µM in experiment [1] and 50 µM in experiment [2].
On the same counts, the results for `NC1CCc2ccccc2C1` (stereo not given) are 0.38 µM and 11.1 µM.
Taken in the same sequence, the figures for `COc1cccc2ccc(N3CCNCC3)nc12` were 0.415 µM and 0.31 µM.
On the same counts, the results for `COc1cccc2ccc(N)nc12` are 10.4 µM and 35 µM.
Turning to `c1ccc(N2CCNCC2)cc1` [PHENYLPIPERAZINE], the Drug responding result with Rattus norvegicus [29], in the experiment on Rattus norvegicus [33] and in the experiment on Rattus norvegicus [35] was “inactive” throughout. Moreover, the Mean response/min was found to be 13.1 with Rattus norvegicus [30] and 11.9 in the experiment with Rattus norvegicus [32]. Besides, the Ki in experiment [1] amounted to 0.135 µM; in experiment [2] it was 2.1 µM. Besides, the Drug responding in the experiment with Rattus norvegicus [31] is reported as 7%; in the experiment with Rattus norvegicus [34], 8%.
In the experiment on Rattus norvegicus [13], `FC(F)(F)c1cccc(N2CCNCC2)c1` showed a Mean response/min of 18.2. The compound further showed a Drug responding in the experiment on Rattus norvegicus [16] of 92%. For the same compound, in the experiment with Rattus norvegicus [36], the Activity is on record as 6.
Regarding `COc1cccc2ccc(N3CCCCC3)nc12`, the Ki turned out to be 33 µM in [1] and 71 µM in experiment [2].
Regarding `Nc1cnc2ccccc2c1`, the inhibitory constant (Ki) in experiment [1] was 56 µM; in experiment [2] it was more than 300 µM.

The record behind these values is ChEMBL document CHEMBL1123371, “5-HT1 and 5-HT2 binding characteristics of some quipazine analogues” (J Med Chem, 1986).
